Reference: ChEMBL document CHEMBL3875170, “2-Methyl-4/5-nitroimidazole derivatives potentiated against sexually transmitted Trichomonas: Design, synthesis, biology and 3D-QSAR study” (Eur J Med Chem, 2016)
≈ marks a conversion by molar mass, not a printed value.

Experiments:
[1] = tested on: Trichomonas vaginalis; test: Antiparasitic activity against metronidazole sensitive Trichomonas vaginalis ATCC 33592 after 48 hrs by trypan blue exclusion assay; format: functional; settings: ATCC 33592, 48 h
[2] = tested on: Trichomonas vaginalis; test: Antiparasitic activity against metronidazole resistant Trichomonas vaginalis ATCC 50143 after 48 hrs by trypan blue exclusion assay; format: functional; settings: ATCC 50143, 48 h
Outline: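 T. vaginalis trophozoites ([…]), log phase, grown in TYM with 10% FCS, vitamin mix and penicillin/streptomycin at 37 °C. Test agents from DMSO stocks serially diluted in TYM; DMSO/TYM vehicle controls. Anaerobic incubation at 37 °C with microscopic viability checks from 3 to 48 h by trypan blue exclusion. MIC is the lowest concentration killing all cells by 48 h. Repeated three times.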

[3] = Cytotoxicity against human HeLa cells after 24 hrs by MTT assay; format: toxicity, cell-based
Outline: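 HeLa cells seeded at 2 × 10⁴ per well in DMEM with 10% FCS, in triplicate, and held 24 h at 37 °C in 5% CO₂. Exposed to compound dilutions for 24 h; controls received 0.05% DMSO. MTT in PBS pH 7.4 added, formazan dissolved in DMSO, OD540 read. IC50 taken as the concentration killing 50% of cells.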

[4] = Selectivity index, ratio of IC50 for human HeLa cells to MIC for metronidazole sensitive Trichomonas vaginalis ATCC 33592; format: toxicity, cell-based; settings: read-out: Selectivity Index
Outline: (§1)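 SI is HeLa IC50 divided by parasite MIC. HeLa cells seeded at 2 × 10⁴/well in triplicate in DMEM with 10% FCS, 24 h at 37 °C in 5% CO2. Medium then replaced with compound dilutions (0.05% DMSO controls) for 24 h. Viability by MTT read at OD540; IC50 is the concentration killing 50% of cells. MIC from 48 h trypan blue parasite killing in TYM.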

[5] = Selectivity index, ratio of IC50 for human HeLa cells to MIC for metronidazole resistant Trichomonas vaginalis ATCC 50143; format: toxicity, cell-based; settings: read-out: Selectivity Index; outline: as §1
[6] = tested on: Trichomonas vaginalis; test: Potency index, ratio of metronidazole MIC to compound MIC for metronidazole resistant Trichomonas vaginalis ATCC 50143; format: functional

Structure (SMILES)	MIC [1] [µM]	MIC [2] [µM]	IC50 at 24 h [3] [mM]	selectivity ratio [4]	selectivity ratio [5]	Ratio [6]
CCN(C)C(=S)SCC(O)Cn1c([N+](=O)[O-])cnc1C (stereo not given)	24.6 (≈ 7.82 µg/mL)	393 (≈ 125 µg/mL)	4.15	169	10	–
Cc1ncc([N+](=O)[O-])n1CC(O)CSC(=S)N1CCCCCC1 (racemic)	34.9 (≈ 12.5 µg/mL)	69.8 (≈ 25 µg/mL)	0.411	11	6	2.5 - 12.6
CCOC(=O)N1CCN(CC(O)Cn2c([N+](=O)[O-])cnc2C)CC1 (racemic)	22.9 (≈ 7.82 µg/mL)	91.6 (≈ 31.3 µg/mL)	3.67	160	40	<=12.7
Cc1ncc([N+](=O)[O-])n1CC(O)CN1CCCC(C)C1 (racemic)	22.2 (≈ 6.26 µg/mL)	88.7 (≈ 25 µg/mL)	> 5	> 227	> 56	<=12.7
Cc1ncc([N+](=O)[O-])n1CC(O)CN1CCCCC1 (racemic)	23.3 (≈ 6.26 µg/mL)	187 (≈ 50.1 µg/mL)	> 5	> 217	> 26	<=12.7
Cc1ncc([N+](=O)[O-])n1CC(O)CN1CCC(Cc2ccccc2)CC1 (racemic)	34.9 (≈ 12.5 µg/mL)	140 (≈ 50.1 µg/mL)	1.43	40	10	<=12.7
CCN1CCN(CC(O)Cn2cc([N+](=O)[O-])nc2C)CC1 (racemic)	337 (≈ 100 µg/mL)	–	> 5	> 14	–	–
Cc1ncc([N+](=O)[O-])n1CC(O)CN1CCN(c2ccccc2)CC1 (racemic)	22.6 (≈ 7.82 µg/mL)	181 (≈ 62.6 µg/mL)	> 5	> 220	> 27	<=12.7
Cc1ncc([N+](=O)[O-])n1CC(O)CN1CCCCC1C (racemic)	55.4 (≈ 15.6 µg/mL)	443 (≈ 125 µg/mL)	> 5	> 90	> 11	–
COc1ccccc1N1CCN(C(=S)SCC(O)Cn2c([N+](=O)[O-])cnc2C)CC1 (racemic)	27.7 (≈ 12.5 µg/mL)	55.4 (≈ 25 µg/mL)	> 5	> 185	> 90	<=12.7
Cc1ncc([N+](=O)[O-])n1CC(O)CN1CCN(c2ccccc2F)CC1 (racemic)	43 (≈ 15.6 µg/mL)	344 (≈ 125 µg/mL)	> 5	> 116	> 14	<=12.7
COc1ccccc1N1CCN(C(=S)SCC(O)Cn2cc([N+](=O)[O-])nc2C)CC1 (racemic)	222 (≈ 100 µg/mL)	1110 (≈ 501 µg/mL)	> 5	> 22	> 4	–
Cc1nc([N+](=O)[O-])cn1CC(O)CSC(=S)N1CCN(C(=O)OC(C)(C)C)CC1 (racemic)	28.1 (≈ 12.5 µg/mL)	562 (≈ 250 µg/mL)	> 5	> 178	> 9	–
CCOC(=O)N1CCN(C(=S)SCC(O)Cn2cc([N+](=O)[O-])nc2C)CC1 (racemic)	120 (≈ 50.1 µg/mL)	600 (≈ 250 µg/mL)	2.36	19	4	–
Cc1nc([N+](=O)[O-])cn1CC(O)CSC(=S)N1CCN(c2cccc(Cl)c2)CC1 (racemic)	54.9 (≈ 25.1 µg/mL)	549 (≈ 251 µg/mL)	1.74	31	3	–
Cc1ncc([N+](=O)[O-])n1CC(O)CN1CCC(C)CC1 (racemic)	44.3 (≈ 12.5 µg/mL)	177 (≈ 50.1 µg/mL)	> 5	> 113	> 28	<=12.7
Cc1ncc([N+](=O)[O-])n1CC(O)CN1CCCC1 (racemic)	49.2 (≈ 12.5 µg/mL)	197 (≈ 50.1 µg/mL)	> 5	> 102	> 25	<=12.7
Cc1nc([N+](=O)[O-])cn1CC(O)CSC(=S)N1CCCC(C)C1 (racemic)	34.9 (≈ 12.5 µg/mL)	1400 (≈ 501 µg/mL)	2.7	105	2	–
Cc1ncc([N+](=O)[O-])n1CC(O)CSC(=S)N1CCOCC1 (racemic)	36.1 (≈ 12.5 µg/mL)	144 (≈ 50.1 µg/mL)	4.52	125	31	2.5 - 12.6

Structure (SMILES)	MIC [1] [µM]	MIC [2] [µM]	IC50 at 24 h [3] [mM]	selectivity ratio [4]	selectivity ratio [5]	Ratio [6]
COc1ccccc1N1CCN(CC(O)Cn2c([N+](=O)[O-])cnc2C)CC1 (racemic)	33.3 (≈ 12.5 µg/mL)	133 (≈ 50.1 µg/mL)	4.39	131	33	<=12.7
Cc1ncc([N+](=O)[O-])n1CC(O)CSC(=S)N1CCCC1 (racemic)	37.9 (≈ 12.5 µg/mL)	152 (≈ 50.1 µg/mL)	1.34	35	9	2.5 - 12.6
Cc1nc([N+](=O)[O-])cn1CC(O)CN1CCN(c2cccc(Cl)c2Cl)CC1 (racemic)	121 (≈ 50 µg/mL)	1210 (≈ 500 µg/mL)	3.62	30	3	–
Cc1ncc([N+](=O)[O-])n1CC(O)CN1CCCCCC1 (racemic)	22.2 (≈ 6.26 µg/mL)	44.3 (≈ 12.5 µg/mL)	> 5	> 227	> 113	<=12.7
Cc1ncc([N+](=O)[O-])n1CC(O)CN1CCN(c2cccc(Cl)c2)CC1 (racemic)	132 (≈ 50.1 µg/mL)	330 (≈ 125 µg/mL)	1.44	10	4	<=12.7
Cc1ncc([N+](=O)[O-])n1CC(O)CSC(=S)N1CCN(c2ccccn2)CC1 (racemic)	29.6 (≈ 12.5 µg/mL)	148 (≈ 62.6 µg/mL)	2.97	100	20	<=12.7
Cc1ncc([N+](=O)[O-])n1CC(O)CSC(=S)N1CCCCC1 (racemic)	72.7 (≈ 25 µg/mL)	145 (≈ 50.1 µg/mL)	1.4	19	9	2.5 - 12.6
Cc1nc([N+](=O)[O-])cn1CC(O)CSC(=S)N1CCN(c2cccc(Cl)c2Cl)CC1 (racemic)	25.5 (≈ 12.5 µg/mL)	510 (≈ 250 µg/mL)	0.724	30	2	–
CCN1CCN(C(=S)SCC(O)Cn2c([N+](=O)[O-])cnc2C)CC1 (racemic)	20.9 (≈ 7.82 µg/mL)	83.8 (≈ 31.3 µg/mL)	> 5	> 250	> 60	<=12.7
Cc1ncc([N+](=O)[O-])n1CC(O)CN1CCN(c2ccco2)CC1 (racemic)	21.5 (≈ 7.21 µg/mL)	172 (≈ 57.7 µg/mL)	3.52	163	20	<=12.7
CCCCN1CCN(C(=S)SCC(O)Cn2cc([N+](=O)[O-])nc2C)CC1 (racemic)	125 (≈ 50.1 µg/mL)	–	4.33	34	–	–
Cc1nc([N+](=O)[O-])cn1CC(O)CN1CCN(c2ccccn2)CC1 (racemic)	144 (≈ 50.1 µg/mL)	1450 (≈ 501 µg/mL)	> 5	> 34	> 3	–
Cc1ncc([N+](=O)[O-])n1CC(O)CSC(=S)N(C)C (racemic)	20.6 (≈ 6.26 µg/mL)	82.2 (≈ 25 µg/mL)	> 5	> 243	> 61	<=12.7
Cc1ncc([N+](=O)[O-])n1CC(O)CSC(=S)N1CCN(c2ncccn2)CC1 (racemic)	29.6 (≈ 12.5 µg/mL)	29.6 (≈ 12.5 µg/mL)	2.04	69	69	12.3
Cc1ncc([N+](=O)[O-])n1CC(O)CN1CCN(c2ncccn2)CC1 (racemic)	22.5 (≈ 7.82 µg/mL)	90 (≈ 31.3 µg/mL)	3.93	174	43	<=12.7
CCN1CCN(C(=S)SCC(O)Cn2cc([N+](=O)[O-])nc2C)CC1 (racemic)	134 (≈ 50.1 µg/mL)	1340 (≈ 501 µg/mL)	> 5	> 37	> 3	–
Cc1ncc([N+](=O)[O-])n1CC(O)CN1C(C)CCCC1C (racemic)	42.2 (≈ 12.5 µg/mL)	84.5 (≈ 25 µg/mL)	> 5	> 119	> 59	<=12.7
CCN(CC)C(=S)SCC(O)Cn1c([N+](=O)[O-])cnc1C (racemic)	37.6 (≈ 12.5 µg/mL)	75.3 (≈ 25 µg/mL)	2.46	65	32	<=12.7
Cc1nc([N+](=O)[O-])cn1CC(O)Cn1cncn1 (racemic)	99.2 (≈ 25 µg/mL)	992 (≈ 250 µg/mL)	> 5	> 50	> 5	–
